Experiment [1] relates to RAW264.7. Put plainly: Antiinflammatory activity in LPS-induced mouse RAW264.7 cells assessed as TNFalpha levels at 5 uM pretreated for 2 hrs followed by LPS stimulation and measured after 12 hrs by ELISA (reference value: 5313.7 +/- 420.9 pg/ml). The experiment is classed as functional. The procedure, abridged: (§1)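 RAW264.7 murine macrophages (DMEM, 10% serum, 37 °C, 5% CO2) seeded at 5 × 10^5 cells per well, pretreated 2 h with compound at 10, 5, 2.5 or 1.25 μM (DMSO 0.1% v/v), then LPS (E. coli 0127:B8) 100 ng mL−1 added. Supernatant TNF-α or IL-6 read by mouse ELISA kit after 6, 12 and 24 h. Mean ± SD, n = 3, three independent experiments.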

Experiment [2] relates to Danio rerio. The experiment in a line: In-vivo antiinflammatory activity in 4 days post fertilized zebrafish larvae harboring coronilla-eGFP/Lyc-dsRed assessed as reduction in macrophage recruitment to wounded tail at 5 to 20 uM measured after 3 to 6 hrs by fluorescence microscopic analysis. Format: functional, organism-based. The procedure, abridged: (§2)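 Double transgenic neutrophil/macrophage reporter larvae (Coronilla-eGFP/Lyc-dsRed), 4 dpf, tail-cut. […] Neutrophils and macrophages gathering at the wound imaged by fluorescence microscopy at 3 and 6 h. 6–8 larvae per group. Uncut larvae serve as blank, untreated cut larvae as control.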

Experiment [3] relates to RAW264.7. Put plainly: Antiinflammatory activity in LPS-induced mouse RAW264.7 cells assessed as TNFalpha levels at 2.5 uM pretreated for 2 hrs followed by LPS stimulation and measured after 24 hrs by ELISA (reference value: 9653.7 +/- 377.3 pg/ml). The experiment is classed as functional. The gist of the method:
as §1

For experiment [4], the system named is RAW264.7. Put plainly: Antiinflammatory activity in LPS-induced mouse RAW264.7 cells assessed as IL-6 levels at 1.25 uM pretreated for 2 hrs followed by LPS stimulation and measured after 12 hrs by ELISA (reference value: 1394 +/- 62.6 pg/ml). The experiment is classed as functional. The procedure, abridged:
as §1

Experiment [5] relates to RAW264.7. The experiment in a line: Antiinflammatory activity in LPS-induced mouse RAW264.7 cells assessed as TNFalpha levels at 1.25 uM pretreated for 2 hrs followed by LPS stimulation and measured after 12 hrs by ELISA (reference value: 5313.7 +/- 420.9 pg/ml). The experiment is classed as functional.
Experiment [6] relates to RAW264.7. Put plainly: Antiinflammatory activity in LPS-induced mouse RAW264.7 cells assessed as TNFalpha levels at 1.25 uM pretreated for 2 hrs followed by LPS stimulation and measured after 6 hrs by ELISA (reference value: 4377.1 +/- 318.6 pg/ml). The experiment is classed as functional. The gist of the method: as §1
The test system of experiment [7] is RAW264.7. The experiment in a line: Antiinflammatory activity in LPS-induced mouse RAW264.7 cells assessed as TNFalpha levels at 1.25 uM pretreated for 2 hrs followed by LPS stimulation and measured after 24 hrs by ELISA (reference value: 9653.7 +/- 377.3 pg/ml). Format: functional. The gist of the method:
as §1

Experiment [8] addresses Mitogen-activated protein kinase 1 and 3 (ERK2 and ERK1) (Mus musculus) (UniProt P63085+Q63844). Put plainly: Inhibition of LPS-induced ERK1/2 phosphorylation in mouse RAW264.7 cells after 4 hrs by Western blot analysis. Format: cell-based. The gist of the method: (§3)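 RAW264.7 cells at 2 × 10^6 per well given fresh medium with compound (10, 5, 2.5, 1.25 μM) plus LPS 500 ng mL−1 for 4 h. Lysed in IP buffer with 1 mM PMSF, protein by BCA. Run on 12.5% SDS-PAGE and blotted. Phospho and total ERK1/2 (Thr202/Tyr204), p38 (Thr180/Tyr182), IκBα (Ser32/36) and NF-κB p65 detected by ECL. Mean ± SD, n = 3.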

The subject of experiment [9] is RAW264.7. Put plainly: Antiinflammatory activity in LPS-induced mouse RAW264.7 cells assessed as TNFalpha levels at 5 uM pretreated for 2 hrs followed by LPS stimulation and measured after 6 hrs by ELISA (reference value: 4377.1 +/- 318.6 pg/ml). Format: functional. The procedure, abridged:
as §1

Experiment [10] has as its system RAW264.7. The experiment in a line: Antiinflammatory activity in LPS-induced mouse RAW264.7 cells assessed as TNFalpha levels at 10 uM pretreated for 2 hrs followed by LPS stimulation and measured after 6 hrs by ELISA (reference value: 4377.1 +/- 318.6 pg/ml). The experiment is classed as functional. The gist of the method: as §1
In experiment [11] the test system is Danio rerio. The experiment in a line: In-vivo antiinflammatory activity in 4 days post fertilized zebrafish larvae harboring coronilla-eGFP/Lyc-dsRed assessed as reduction in neutrophil recruitment to wounded tail at 5 to 20 uM measured after 3 to 6 hrs by fluorescence microscopic analysis. The experiment is classed as functional, organism-based. The gist of the method:
as §2

Experiment [12] deals with RAW264.7. Put plainly: Antiinflammatory activity in LPS-induced mouse RAW264.7 cells assessed as IL-6 levels at 1.25 uM pretreated for 2 hrs followed by LPS stimulation and measured after 6 hrs by ELISA (reference value: 472.3 +/- 25.8 pg/ml). Format: functional. The gist of the method: as §1
The test system of experiment [13] is RAW264.7. The experiment in a line: Antiinflammatory activity in LPS-induced mouse RAW264.7 cells assessed as IL-6 levels at 10 uM pretreated for 2 hrs followed by LPS stimulation and measured after 12 hrs by ELISA (reference value: 1394 +/- 62.6 pg/ml). The experiment is classed as functional. The procedure, abridged: as §1
Experiment [14] addresses Transcription factor p65 (Mus musculus) (UniProt Q04207). The experiment in a line: Inhibition of LPS-induced NFkappaB p65 phosphorylation in mouse RAW264.7 cells after 4 hrs by Western blot analysis. Format: cell-based. The gist of the method:
as §3

Experiment [15] concerns RAW264.7. Put plainly: Antiinflammatory activity in mouse RAW264.7 cells assessed as inhibition of LPS-induced NO production pretreated for 2 hrs followed by LPS stimulation measured after 24 hrs by Griess assay. The experiment is classed as functional, cell-based. The gist of the method: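 RAW264.7 murine macrophages (DMEM, 10% serum, 37 °C, 5% CO2) seeded at 5 × 10^4 cells/well and cultured 18 h. Compounds tested at 1–100 μM (DMSO 0.1% v/v), with LPS (E. coli 0127:B8) at 100 ng mL−1. Supernatant nitrite read with Griess reagent (10 min, room temperature, OD540).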

The subject of experiment [16] is RAW264.7. The experiment in a line: Antiinflammatory activity in LPS-induced mouse RAW264.7 cells assessed as IL-6 levels at 5 uM pretreated for 2 hrs followed by LPS stimulation and measured after 24 hrs by ELISA (reference value: 1966.6 +/- 102.3 pg/ml). Format: functional. The gist of the method:
as §1

Experiment [17] concerns RAW264.7. The experiment in a line: Antiinflammatory activity in LPS-induced mouse RAW264.7 cells assessed as IL-6 levels at 5 uM pretreated for 2 hrs followed by LPS stimulation and measured after 6 hrs by ELISA (reference value: 472.3 +/- 25.8 pg/ml). Format: functional. The procedure, abridged:
as §1

Experiment [18] concerns RAW264.7. The experiment in a line: Antiinflammatory activity in LPS-induced mouse RAW264.7 cells assessed as TNFalpha levels at 10 uM pretreated for 2 hrs followed by LPS stimulation and measured after 12 hrs by ELISA (reference value: 5313.7 +/- 420.9 pg/ml). The experiment is classed as functional. The gist of the method: as §1
Experiment [19] has as its system RAW264.7. The experiment in a line: Antiinflammatory activity in LPS-induced mouse RAW264.7 cells assessed as TNFalpha levels at 10 uM pretreated for 2 hrs followed by LPS stimulation and measured after 24 hrs by ELISA (reference value: 9653.7 +/- 377.3 pg/ml). The experiment is classed as functional. The gist of the method:
as §1

The test system of experiment [20] is RAW264.7. The experiment in a line: Antiinflammatory activity in LPS-induced mouse RAW264.7 cells assessed as IL-6 levels at 10 uM pretreated for 2 hrs followed by LPS stimulation and measured after 24 hrs by ELISA (reference value: 1966.6 +/- 102.3 pg/ml). Format: functional. The gist of the method: as §1

Calls of active or inactive are those of the source. The rule behind the calls is not given here.

Mitogen-activated protein kinase 1 and 3 (ERK2 and ERK1) (Mus musculus), sequence (P63085 whole entry, looked up): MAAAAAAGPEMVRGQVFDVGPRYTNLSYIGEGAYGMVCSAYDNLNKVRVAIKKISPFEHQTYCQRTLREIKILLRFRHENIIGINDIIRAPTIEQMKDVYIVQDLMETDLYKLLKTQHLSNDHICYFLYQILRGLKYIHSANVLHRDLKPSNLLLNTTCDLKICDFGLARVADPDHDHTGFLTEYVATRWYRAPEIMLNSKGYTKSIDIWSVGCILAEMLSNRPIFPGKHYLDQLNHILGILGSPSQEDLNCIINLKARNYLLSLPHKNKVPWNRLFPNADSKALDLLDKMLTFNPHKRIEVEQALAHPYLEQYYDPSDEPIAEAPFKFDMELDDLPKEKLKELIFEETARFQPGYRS
Mitogen-activated protein kinase 1 and 3 (ERK2 and ERK1) (Mus musculus), sequence (Q63844 whole entry, looked up): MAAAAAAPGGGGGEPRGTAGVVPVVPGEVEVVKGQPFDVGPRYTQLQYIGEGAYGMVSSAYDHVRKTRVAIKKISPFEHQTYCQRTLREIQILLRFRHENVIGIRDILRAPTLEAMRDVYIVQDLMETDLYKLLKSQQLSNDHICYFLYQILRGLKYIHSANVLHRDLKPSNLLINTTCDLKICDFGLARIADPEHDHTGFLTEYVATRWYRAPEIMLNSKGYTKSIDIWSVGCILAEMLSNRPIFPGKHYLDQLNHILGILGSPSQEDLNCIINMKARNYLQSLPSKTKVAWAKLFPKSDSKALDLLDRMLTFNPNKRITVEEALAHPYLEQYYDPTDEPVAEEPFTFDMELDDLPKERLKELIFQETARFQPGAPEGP
Transcription factor p65 (Mus musculus), sequence (Q04207 whole entry): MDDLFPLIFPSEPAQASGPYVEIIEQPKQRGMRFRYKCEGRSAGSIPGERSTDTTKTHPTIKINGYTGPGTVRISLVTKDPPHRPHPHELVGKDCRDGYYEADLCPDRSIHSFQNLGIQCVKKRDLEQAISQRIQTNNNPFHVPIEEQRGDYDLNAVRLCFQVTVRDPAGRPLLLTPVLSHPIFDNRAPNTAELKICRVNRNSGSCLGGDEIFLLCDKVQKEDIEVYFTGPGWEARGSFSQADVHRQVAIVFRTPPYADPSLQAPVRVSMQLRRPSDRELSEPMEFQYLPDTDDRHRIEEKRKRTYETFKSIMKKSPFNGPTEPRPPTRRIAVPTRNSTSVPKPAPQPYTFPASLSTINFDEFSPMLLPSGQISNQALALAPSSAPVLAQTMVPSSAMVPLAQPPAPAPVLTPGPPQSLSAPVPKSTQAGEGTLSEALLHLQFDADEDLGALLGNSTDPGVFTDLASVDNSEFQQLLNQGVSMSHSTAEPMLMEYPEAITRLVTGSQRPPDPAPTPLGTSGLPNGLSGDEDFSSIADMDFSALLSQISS

For `CC1=C[C@@H](O/C=C2/C(=O)O[C@H]3c4ccccc4C[C@@H]23)OC1=O`, the Activity in the experiment on RAW264.7 [1] stood at 5079.1 pg/mL; in the experiment on RAW264.7 [3], 9444.5 pg/mL; in the experiment on RAW264.7 [4] it was 1374.3 pg/mL; in the experiment on RAW264.7 [5] it was 5319.6 pg/mL; in the experiment with RAW264.7 [6], 4367.3 pg/mL; in the experiment with RAW264.7 [7] it was 9582.9 pg/mL. For the same compound, the Activity is 4209.3 pg/mL in the experiment with RAW264.7 [9]; 3927.4 pg/mL in the experiment on RAW264.7 [10]; 470.1 pg/mL with RAW264.7 [12]; 998.2 pg/mL in the experiment with RAW264.7 [13]; 1561.1 pg/mL in the experiment on RAW264.7 [16]; 410.3 pg/mL in the experiment on RAW264.7 [17]. For the same compound, the Activity turned out to be 4721.3 pg/mL with RAW264.7 [18], 8796.7 pg/mL with RAW264.7 [19] and 1061.3 pg/mL in the experiment with RAW264.7 [20]. Besides, the outcome in the experiment on Danio rerio [2] and with Danio rerio [11] was Active. Also, the inhibition result in experiment [8] and in experiment [14] was “Dose-dependent effect” in each case. The IC50 in the experiment with RAW264.7 [15] was determined as 3.51 µM.

Turning to `CC1=C[C@H](O/C=C2/C(=O)O[C@@H]3c4ccccc4C[C@H]23)OC1=O`, the Activity with RAW264.7 [1] was 5036.1 pg/mL; in the experiment with RAW264.7 [3], 9397.7 pg/mL; in the experiment on RAW264.7 [4], 1351.9 pg/mL; with RAW264.7 [5] it was 5303.7 pg/mL; in the experiment on RAW264.7 [6] it was 4388.3 pg/mL; in the experiment with RAW264.7 [7] it was 9565.4 pg/mL. Moreover, the Activity with RAW264.7 [9] came to 4140.7 pg/mL; with RAW264.7 [10], 3862.3 pg/mL; in the experiment with RAW264.7 [12] it was 461.2 pg/mL; with RAW264.7 [13], 869 pg/mL; with RAW264.7 [16], 1499.2 pg/mL; in the experiment with RAW264.7 [17], 387.1 pg/mL. Also, the Activity came out at 4685.5 pg/mL in the experiment on RAW264.7 [18], 8660.7 pg/mL in the experiment with RAW264.7 [19] and 1002.2 pg/mL in the experiment on RAW264.7 [20]. The result in the experiment on Danio rerio [2] and in the experiment on Danio rerio [11] was Active. Also, the inhibition entry in experiment [8] and in [14] was “Dose-dependent effect” in each case. For the same compound, the IC50 in the experiment with RAW264.7 [15] was 3.14 µM.

The record behind these values is ChEMBL document CHEMBL4257465, “Strigolactones: a plant phytohormone as novel anti-inflammatory agents” (Medchemcomm, 2018).
